How the values were obtained:
[1] = Modulation of GABA alpha1beta2gamma2s receptor expressed in Xenopus laevis oocytes assessed as potentiation of GABA-induced chloride current at holding potential -70 mV by two-microelectrode voltage clamp technique; assay type: cell-based; conditions: Oocyte
Procedure, shortened: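 Oocytes were injected with α1, β2 and γ2s cRNAs mixed 1:1:10 and stored at 18 °C in ND96 (pH 7.4). GABA was applied at a concentration giving 3–7% of maximal current, determined for each oocyte. Enhancement was taken as (I(GABA+compound)/IGABA) − 1. Concentration–response data were fitted to a Hill equation. Control solutions carried equal DMSO, at most 0.3%.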

[2] = Octanol-water partition coefficient, log P of the compound; assay type: physicochemical; conditions: read-out: logP
[3] = target: T1, GABA-A receptor alpha-1/beta-3 (Homo sapiens, UniProt P14867+P28472); test: Modulation of GABA Aalpha1beta3 receptor expressed in Xenopus laevis oocytes assessed as potentiation of GABA-induced chloride current at holding potential -70 mV by two-microelectrode voltage clamp technique; assay type: cell-based, Oocyte
T1 sequence (P14867 whole entry): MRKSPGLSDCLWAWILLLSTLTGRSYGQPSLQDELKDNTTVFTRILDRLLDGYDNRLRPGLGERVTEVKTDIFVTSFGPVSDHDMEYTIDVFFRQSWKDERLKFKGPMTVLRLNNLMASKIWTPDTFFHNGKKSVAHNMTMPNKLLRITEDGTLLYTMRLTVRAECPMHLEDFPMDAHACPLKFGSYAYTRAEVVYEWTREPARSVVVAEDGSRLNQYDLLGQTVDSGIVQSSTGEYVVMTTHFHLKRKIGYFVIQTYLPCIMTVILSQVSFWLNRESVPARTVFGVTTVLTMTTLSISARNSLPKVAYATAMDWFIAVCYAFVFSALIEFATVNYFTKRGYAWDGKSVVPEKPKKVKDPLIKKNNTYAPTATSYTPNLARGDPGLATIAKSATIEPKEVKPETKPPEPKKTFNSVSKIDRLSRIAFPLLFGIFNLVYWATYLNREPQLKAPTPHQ
T1 sequence (P28472 whole entry): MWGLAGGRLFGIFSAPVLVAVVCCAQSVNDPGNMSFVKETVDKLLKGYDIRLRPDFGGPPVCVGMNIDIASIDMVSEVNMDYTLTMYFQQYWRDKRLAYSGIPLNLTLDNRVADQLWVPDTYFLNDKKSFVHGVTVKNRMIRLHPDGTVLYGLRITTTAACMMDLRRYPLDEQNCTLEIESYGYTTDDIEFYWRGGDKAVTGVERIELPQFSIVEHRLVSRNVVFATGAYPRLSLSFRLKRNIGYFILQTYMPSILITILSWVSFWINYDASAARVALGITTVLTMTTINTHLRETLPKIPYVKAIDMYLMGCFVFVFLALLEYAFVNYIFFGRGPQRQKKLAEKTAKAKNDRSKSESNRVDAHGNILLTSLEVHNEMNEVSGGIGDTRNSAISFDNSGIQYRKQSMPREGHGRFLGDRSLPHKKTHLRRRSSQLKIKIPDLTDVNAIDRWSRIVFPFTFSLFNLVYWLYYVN

[4] = target: T2, Gamma-aminobutyric acid receptor subunit alpha-3/ beta-2 (Homo sapiens, UniProt P34903+P47870); test: Modulation of GABA Aalpha3beta2 receptor expressed in Xenopus laevis oocytes assessed as potentiation of GABA-induced chloride current at holding potential -70 mV by two-microelectrode voltage clamp technique; assay type: cell-based, Oocyte
T2 sequence (P47870 whole entry): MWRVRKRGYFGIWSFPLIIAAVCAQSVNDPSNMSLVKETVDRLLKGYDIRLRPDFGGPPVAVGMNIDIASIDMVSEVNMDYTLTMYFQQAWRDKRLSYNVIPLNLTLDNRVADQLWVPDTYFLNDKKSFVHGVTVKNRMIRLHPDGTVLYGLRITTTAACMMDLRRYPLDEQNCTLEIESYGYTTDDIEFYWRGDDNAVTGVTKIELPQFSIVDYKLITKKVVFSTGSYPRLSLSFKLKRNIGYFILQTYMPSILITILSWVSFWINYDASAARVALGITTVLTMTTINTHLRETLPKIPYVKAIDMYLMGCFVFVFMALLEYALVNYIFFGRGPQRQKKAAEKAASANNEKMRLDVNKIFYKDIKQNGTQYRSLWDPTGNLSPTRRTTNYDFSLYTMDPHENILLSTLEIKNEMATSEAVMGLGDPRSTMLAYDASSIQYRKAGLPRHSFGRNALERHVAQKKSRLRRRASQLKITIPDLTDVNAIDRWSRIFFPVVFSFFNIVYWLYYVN
T2 sequence (P34903 whole entry): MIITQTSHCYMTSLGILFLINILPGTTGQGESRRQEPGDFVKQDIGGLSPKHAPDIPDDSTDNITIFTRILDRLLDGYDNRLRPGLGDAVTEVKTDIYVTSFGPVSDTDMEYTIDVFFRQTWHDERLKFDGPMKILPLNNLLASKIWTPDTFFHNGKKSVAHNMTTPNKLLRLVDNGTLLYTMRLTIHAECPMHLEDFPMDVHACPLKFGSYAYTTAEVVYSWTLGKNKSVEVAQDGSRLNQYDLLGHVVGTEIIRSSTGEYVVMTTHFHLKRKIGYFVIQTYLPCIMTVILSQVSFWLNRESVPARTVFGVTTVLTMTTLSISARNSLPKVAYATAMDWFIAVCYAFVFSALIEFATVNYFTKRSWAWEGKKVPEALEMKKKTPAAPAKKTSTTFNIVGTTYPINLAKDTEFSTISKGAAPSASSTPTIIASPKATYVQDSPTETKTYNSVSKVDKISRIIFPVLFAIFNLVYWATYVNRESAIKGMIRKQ
Procedure, shortened: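 Stage V–VI Xenopus oocytes, defolliculated with 2 mg/mL collagenase, injected with α(1, 2, 3 or 5) and β2 cRNAs mixed 1:1, then kept at 18 °C in ND96 (pH 7.4). Enhancement = I(GABA+compound)/IGABA − 1. Curves were Hill-fitted for EC50. Bath DMSO was at most 0.3%, matched in controls.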

Oocyte = test: Modulation of GABA alpha1beta2gamma2s receptor expressed in Xenopus laevis oocytes assessed as potentiation of GABA-induced chloride current at holding potential -70 mV at 10 uM by two-microelectrode voltage clamp technique in presence of 1 uM of flumazenil relative to GABA; assay type: cell-based
[5] = target: GABA-A receptor; GABA-A site (alpha1/beta2 interface) (Homo sapiens) (UniProt P14867+P47870); test: Modulation of GABA Aalpha1beta2 receptor expressed in Xenopus laevis oocytes assessed as potentiation of GABA-induced chloride current at holding potential -70 mV at 30 uM by two-microelectrode voltage clamp technique relative to GABA; assay type: cell-based; conditions: Oocyte
Procedure, shortened: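 Single-concentration screen at 30 μM on α1β2 receptors (cRNA 1:1) in Xenopus oocytes. Enhancement was (I(GABA+compound)/IGABA)−1. DMSO was matched in control and test solutions, maximum 0.3% in the bath.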

Compound `C=CCc1ccc(O)c(-c2ccc(O)c(CC=C)c2)c1` [HONOKIOL] has an EC50 [1] of 36.2 µM, a logP [2] of 5.16 and an EC50 [3] of 59.6 µM. The EC50 [4] was 52.4 µM, the Activity (Oocyte) was 116% and the Activity [5] was 376%.
